Source: ChEMBL document CHEMBL1154190, “Development and screening of water-soluble analogues of progesterone and allopregnanolone in models of brain injury” (J Med Chem, 2009)

Legend:
[1] = Solubility in phosphate buffered saline; format: physicochemical
How it was run: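 Compound added in small portions to phosphate buffered saline at room temperature with stirring until a visible saturation end point; solubility reported as mg/mL.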

[2] = Inhibition of glutamate-induced excitotoxicity in rat E18 cells assessed as reduction in cell death at 5 uM pretreated for 24 hrs before glutamate challenge measured after 24 hrs by MTT assay; format: functional
How it was run: (§1)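 Rat E18 primary cortical cells cultured 8-10 days in neurobasal medium, pretreated 24 h with compound (tested at 0.1-80 μM, DMSO <5 μL/mL medium), then glutamate 0.5 μM (in PBS pH 7.4) added for a further 24 h with compound still present. Viability by MTT formazan photometry; reduction in cell death vs glutamate-only control, mean ± SEM, ANOVA/Dunnett, p < 0.05.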

Rattus norvegicus = assay: Neuroprotective effect against traumatic brain injury-induced cerebral edema in rat assessed as decrease in edema level at 8 mg/kg administered intraperitoneally 1 hr post-TBI followed by second sc dose at 6 hrs post-TBI measured after 24 hrs relative to control; format: functional; parameters: scale not given: the % may be the effect or the level left; conditions: route intraperitoneal at 1 h, then subcutaneous at 6 h
How it was run: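 Bilateral medial frontal cortex contusion made with a pneumatic impactor in rats under isoflurane (5% induction, 2% maintenance, N₂O/O₂), body temperature held with a heating blanket. Dosing: 8 mg/kg in 22.5% w/v 2-hydroxypropyl-β-cyclodextrin, IP at 1 h, then SC at 6 h. Sham and vehicle groups included. At 24 h, pentobarbital overdose; pericontusional tissue dried at 60 °C, 0.3 atm for 24 h. Water % = (wet−dry)/wet×100; decrease vs vehicle, mean ± SEM.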

[3] = Inhibition of glutamate-induced excitotoxicity in rat E18 cells assessed as reduction in cell death at 10 uM pretreated for 24 hrs before glutamate challenge measured after 24 hrs by MTT assay; format: functional; how it was run: as §1
[4] = Inhibition of glutamate-induced excitotoxicity in rat E18 cells assessed as reduction in cell death at 80 uM pretreated for 24 hrs before glutamate challenge measured after 24 hrs by MTT assay; format: functional
How it was run: (§2)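 Rat E18 primary cortical neurons cultured 8-10 days in neurobasal medium, pretreated 24 h with compound (0.1-80 μM, DMSO, final DMSO <5 μL/mL), then glutamate 0.5 μM (in PBS pH 7.4) for 24 h with compound still present. Viability read by MTT formazan photometry; % reduction in cell death vs glutamate control, mean ± SEM, ANOVA with Dunnett's test.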

[5] = Inhibition of glutamate-induced excitotoxicity in rat E18 cells assessed as reduction in cell death at 20 uM pretreated for 24 hrs before glutamate challenge measured after 24 hrs by MTT assay; format: functional; how it was run: as §2
[6] = phosphate buffered saline, read-out: solubility

Compound `CC(=O)[C@H]1CC[C@H]2[C@@H]3CCC4=C/C(=N\OC(=O)[C@@H](N)C(C)C)CC[C@]4(C)[C@H]3CC[C@]12C.Cl` has a solubility [1, 6] of 15200 µg/mL, an inhibition at 5 µM [2] of 34% and an Activity (Rattus norvegicus) of 75%.

Work on `CC(=O)[C@H]1CC[C@H]2[C@@H]3CCC4=C[C@@H](OC(=O)[C@H](C)N)CC[C@]4(C)[C@H]3CC[C@]12C.Cl` yielded a solubility [1, 6] of 3340 µg/mL and an inhibition at 5 µM [2] of 13%.

Compound `CC(=O)[C@H]1CC[C@H]2[C@@H]3CCC4=C[C@@H](OC(=O)[C@@H](N)Cc5ccccc5)CC[C@]4(C)[C@H]3CC[C@]12C.Cl` has a solubility [1, 6] of 610 µg/mL.

`CC(=O)[C@H]1CC[C@H]2[C@@H]3CC[C@@H]4C[C@H](OC(=O)[C@@H](N)C(C)C)CC[C@]4(C)[C@H]3CC[C@]12C.Cl` showed a solubility [1, 6] of 300 µg/mL and an Activity (Rattus norvegicus) of 31%.

With `CC(=O)[C@H]1CC[C@H]2[C@@H]3CCC4=C[C@@H](OC(=O)[C@@H](N)C(C)C)CC[C@]4(C)[C@H]3CC[C@]12C.Cl` the solubility [1, 6] was 3850 µg/mL and the inhibition at 5 µM [2] was 8%.

In the case of `CC(=O)[C@H]1CC[C@H]2[C@@H]3CCC4=C[C@@H](OC(=O)[C@@H]5CCCN5)CC[C@]4(C)[C@H]3CC[C@]12C.Cl`, the solubility [1, 6] is reported as 1530 µg/mL and the inhibition at 5 µM [2] is reported as 15%.

For `CC(=O)[C@H]1CC[C@H]2[C@@H]3CC[C@H]4C[C@H](OC(=O)[C@@H](N)C(C)C)CC[C@]4(C)[C@H]3CC[C@]12C.Cl`, the solubility [1, 6] was less than 50 µg/mL and the Activity (Rattus norvegicus) was 49%.

Work on `CC(=O)[C@H]1CC[C@H]2[C@@H]3CCC4=C[C@@H](OC(=O)[C@@H](N)Cc5c[nH]c6ccccc56)CC[C@]4(C)[C@H]3CC[C@]12C` yielded an inhibition at 5 µM [2] of 1%.

`CC(C)[C@H](N)C(=O)O[C@@H](C)[C@H]1CC[C@H]2[C@@H]3CCC4=CC(=O)CC[C@]4(C)[C@H]3CC[C@]12C` showed an inhibition at 10 µM [3] of 30% and an inhibition at 5 µM [2] of 23%.

Work on `CC(=O)[C@H]1CC[C@H]2[C@@H]3CC[C@H]4C[C@H](O)CC[C@]4(C)[C@H]3CC[C@]12C` [BREXANOLONE] yielded a solubility [1, 6] of less than 50 µg/mL, an inhibition at 80 µM [4] of 40% and an inhibition at 5 µM [2] of -3%.

`CC(=O)[C@H]1CC[C@H]2[C@@H]3CC[C@H]4C[C@@H](OC(=O)[C@@H](N)C(C)C)CC[C@]4(C)[C@H]3CC[C@]12C.Cl` gave a solubility [1, 6] of less than 50 µg/mL and an Activity (Rattus norvegicus) of 40%.

For `CC(=O)[C@H]1CC[C@H]2[C@@H]3CCC4=CC(=O)CC[C@]4(C)[C@H]3CC[C@]12C` [PROGESTERONE], the inhibition at 20 µM [5] was 42%, the solubility [1, 6] was less than 50 µg/mL and the inhibition at 5 µM [2] was 4%. The Activity (Rattus norvegicus) was 60%.

Work on `CC(=O)[C@H]1CC[C@H]2[C@@H]3CC[C@@H]4C[C@@H](OC(=O)[C@@H](N)C(C)C)CC[C@]4(C)[C@H]3CC[C@]12C.Cl` yielded a solubility [1, 6] of less than 50 µg/mL and an Activity (Rattus norvegicus) of 11%.

Compound `CC(=O)[C@H]1CC[C@H]2[C@@H]3CCC4=C/C(=N/OC(=O)[C@@H](N)C(C)C)CC[C@]4(C)[C@H]3CC[C@]12C.Cl` has a solubility ([1]; buffer) of 13000 µg/mL, an inhibition at 5 µM [2] of 27% and an Activity (Rattus norvegicus) of 57%.
